Published values gathered from unrelated publications.
Lines come from different studies, so protocols differ.

Oc1c(Cl)cc(Cl)cc1-c1[nH]c(Cl)c(Cl)c1Cl
MIC (Staphylococcus aureus; microbial growth; BAA44 MRSA): 0.06 µM

O=c1ccc2nc3ccc(OCc4ccc([N+](=O)[O-])o4)cc3oc-2c1
MIC (Staphylococcus aureus; microbial growth; MRSA; 24 h): > 32 µg/mL

COc1c(N2C[C@@H]3CCCN[C@@H]3C2)c(F)cc2c(=O)c(C(=O)O)cn(C3CC3)c12
MIC (Escherichia coli; microbial growth; ATCC25922): 0.03 µM

N.N.[Cl][Pt][Cl]
IC50 (HK-2; cell growth or viability, MTT; 72 h): 7.59 µM

CN[C@H](CC(C)C)C(=O)N[C@H]1C(=O)N[C@@H](CC(N)=O)C(=O)N[C@H]2C(=O)N[C@H]3C(=O)N[C@H](C(=O)N[C@H](C(=O)O)c4cc(O)cc(O)c4-c4cc3ccc4O)[C@H](O)c3ccc(c(Cl)c3)Oc3cc2cc(c3O[C@@H]2O[C@H](CO)[C@@H](O)[C@H](O)[C@H]2O[C@H]2C[C@](C)(N)[C@H](O)[C@H](C)O2)Oc2ccc(cc2Cl)[C@H]1O
MIC (Staphylococcus aureus; microbial growth, broth dilution; MRSA; 24 h, drug-resistant strain): 0.67 µM

COc1c(N2CC3CCCNC3C2)c(F)cc2c(=O)c(C(=O)OCc3cnc([N+](=O)[O-])s3)cn(C3CC3)c12 (centres unmarked)
MIC (Escherichia coli; microbial growth; ATCC25922): 0.09 µM

Oc1c(Br)cc(Br)cc1-c1[nH]c(Br)c(Br)c1Br
MIC (Staphylococcus aureus; microbial growth; ATCC29213 MSSA): 0.58 µM

O=c1ccc2nc3ccc(O)cc3oc-2c1
MIC (Escherichia coli; microbial growth; 24 h): > 32 µg/mL
